The text below walks through data of ChEMBL document CHEMBL3232870, “Discovery of 3-(4-methanesulfonylphenoxy)-N-[1-(2-methoxy-ethoxymethyl)-1H-pyrazol-3-yl]-5-(3-methylpyridin-2-yl)-benzamide as a novel glucokinase activator (GKA) for the treatment of type 2 diabetes mellitus” (Bioorg Med Chem, 2014).

Structures are written as SMILES.

One data set has as its system Salmonella typhimurium. The experiment in a line: Cytotoxicity in Salmonella typhimurium TA98 at 1.5 to 5000 ug/plate in presence of S9 fraction. The data set is classed as organism-based. The conditions noted are these: salmonella enterica subsp. enterica serovar typhimurium. The essentials:
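Ames reverse mutation test by direct plate incorporation in S. typhimurium TA98 and TA100, with or without Aroclor 1254-induced rat liver S9 mix. Compound in DMSO at 1.5–5000 µg/plate, plated in top agar, incubated 37 °C for about 50 h, then revertant colonies counted. Plates were checked for precipitation and cytotoxicity. A positive was a reproducible, dose-related increase in revertants of more than 2-fold.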

A short description of data set [1]: Clearance in ICR mouse at 3 mg/kg, iv and 10 mg/kg, po. The data set is classed as ADME, organism-based. The settings on record: in vivo. A digest of the protocol: (§1)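 Male ICR mice and 7-week-old SD rats received a 3 mg/kg intravenous bolus or a 10 mg/kg oral gavage dose. Plasma was deproteinized with acetonitrile (2 volumes) and compound measured by HPLC. Parameters came from noncompartmental analysis.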

A short description of data set [2]: Clearance in Sprague-Dawley rat at 3 mg/kg, iv and 10 mg/kg, po. Type of data set: ADME, organism-based. The settings on record: in vivo. A digest of the protocol: as §1
The nature of data set [3]: Tmax in Sprague-Dawley rat at 3 mg/kg, iv and 10 mg/kg, po. The data set is classed as ADME, organism-based. The conditions noted are these: in vivo. The essentials: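 Male ICR mice and 7-week-old SD rats received a 3 mg/kg iv bolus or a 10 mg/kg oral gavage dose. Plasma was precipitated with 2 volumes of acetonitrile and analysed by HPLC. Parameters came from noncompartmental analysis.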

Data set [4] in a line: Cmax in male Sprague-Dawley rat at 500 mg/kg, po measured on day 1. Type of data set: ADME, organism-based. The conditions noted are these: in vivo. Set-up: dose 500 mg/kg, route oral. A digest of the protocol:
(§2)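 Sprague–Dawley rats, 5 weeks old at arrival, both sexes. Given the compound by oral gavage once daily for 14 days at 0, 250, 500 or 1000 mg/kg/day, with 0.5% methylcellulose as vehicle. Toxicokinetic parameters were determined on Day 1 and Day 14.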

Data set [5] in a line: Tmax in male Sprague-Dawley rat at 500 mg/kg, po measured on day 1. The data set is classed as ADME, organism-based. The settings on record: in vivo. Details: dose 500 mg/kg, route oral. A digest of the protocol: (§3)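 Sprague–Dawley rats of both sexes, 5 weeks old at arrival, received daily oral gavage at 0, 250, 500 or 1000 mg/kg/day for 14 days. Vehicle was 0.5% methylcellulose at 10 mL/kg. Toxicokinetics were taken on Day 1 and Day 14. Necropsy was by Day 15. Testis was fixed in modified Davidson's fixative, paraffin-sectioned and H&E-stained, with histopathology on control and high-dose groups only.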

The nature of data set [6]: Tmax in female Sprague-Dawley rat at 250 mg/kg, po measured on day 1. Type of data set: ADME, organism-based. Set-up: dose 250 mg/kg, route oral. The settings on record: in vivo. The essentials:
as §3

The nature of data set [7]: AUC (0 to t) in male Sprague-Dawley rat at 1000 mg/kg, po measured on day 1. The settings on record: plasma. Type of data set: ADME, organism-based. Set-up: dose 1000 mg/kg, route oral. The essentials:
as §2

A short description of data set [8]: AUC (0 to t) in female Sprague-Dawley rat at 1000 mg/kg, po measured on day 1. The settings on record: plasma. Details: dose 1000 mg/kg, route oral; call rule not given here. Type of data set: ADME, organism-based. The essentials: as §2
A short description of data set [9]: AUC (0 to t) in female Sprague-Dawley rat at 1000 mg/kg, po measured on day 14. The data set is classed as ADME, organism-based. Details: dose 1000 mg/kg, route oral. The conditions noted are these: plasma. The essentials:
as §2

In a further data set the test system is Rattus norvegicus. Nature of the data set: Toxicity in Sprague-Dawley rat assessed as seminiferous tubule vacuolation at 250 to 1000 mg/kg, po by hematoxylin and eosin staining-based microscopy. Type of data set: organism-based. Details: dose 250-1000 mg/kg, route oral. The settings on record: in vivo. A digest of the protocol:
as §3

In a further data set the test system is Canis familiaris. Nature of the data set: Toxicity in Beagle dog assessed as testicular effect administered repeated dose level of 100 mg/kg/day, po administered on days 3, 6 and 8 by hematoxylin and eosin staining-based microscopy. Type of data set: organism-based, Canis lupus familiaris. Set-up: route oral. The settings on record: in vivo. The essentials:
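Dogs received escalating oral doses of 100, 300 and 1000 mg/kg/day over 8 days (Days 3, 6 and 8 for each dose). Vehicle was 0.5% methylcellulose at 5 mL/kg. Two animals were necropsied at termination, and testes were fixed in modified Davidson's fixative, paraffin-embedded, H&E-stained and examined microscopically.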

Data set [10] can be described thus: Metabolic stability in mouse liver microsomes assessed as compound remaining after 1 hr relative to control. The data set is classed as ADME. The settings on record: read-out: Stability. The essentials:
(§4)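 Liver microsomes from mouse, dog or human were incubated with compound for 1 h, and the percentage of compound remaining was determined.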

The target of another data set is Cytochrome P450 2C19 (Homo sapiens, UniProt P33261). The experiment in a line: Inhibition of CYP2C19 in human liver microsomes. Type of data set: ADME. The essentials: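 Pooled human liver microsomes (0.25 mg/mL) with a CYP-selective substrate and test compound, preincubated at 37 °C. Stopped on ice with ice-cold acetonitrile, centrifuged, and the supernatant analysed by LC–MS/MS.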

The next data set deals with T1, Cytochrome P450 2B6 (Homo sapiens, UniProt P20813).
T1 sequence (P20813 whole entry): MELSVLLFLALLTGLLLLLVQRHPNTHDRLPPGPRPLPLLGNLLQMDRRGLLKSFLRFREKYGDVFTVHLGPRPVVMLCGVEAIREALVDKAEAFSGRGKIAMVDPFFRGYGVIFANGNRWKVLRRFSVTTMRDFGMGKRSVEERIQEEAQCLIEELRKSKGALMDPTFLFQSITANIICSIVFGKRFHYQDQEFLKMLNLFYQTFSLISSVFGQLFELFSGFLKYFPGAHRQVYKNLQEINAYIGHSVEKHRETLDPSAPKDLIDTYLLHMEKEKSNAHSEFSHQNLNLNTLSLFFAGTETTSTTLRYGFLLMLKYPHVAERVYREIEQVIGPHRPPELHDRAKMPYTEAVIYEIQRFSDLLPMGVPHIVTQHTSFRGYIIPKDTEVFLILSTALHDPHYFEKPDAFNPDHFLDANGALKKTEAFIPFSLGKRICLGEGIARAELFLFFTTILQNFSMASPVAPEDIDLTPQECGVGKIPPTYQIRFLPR
Nature of the data set: Inhibition of CYP2B6 in human liver microsomes. The data set is classed as ADME. A digest of the protocol:
(§5)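 Pooled human liver microsomes at 0.25 mg/mL, each with a CYP-selective substrate and test compound up to 25 µM, preincubated at 37 °C. It is stopped on ice with ice-cold acetonitrile and centrifuged, and the supernatant is analysed by LC–MS/MS.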

The target in another data set is T2, Cytochrome P450 2C8 (Homo sapiens, UniProt P10632).
T2 sequence (P10632 whole entry): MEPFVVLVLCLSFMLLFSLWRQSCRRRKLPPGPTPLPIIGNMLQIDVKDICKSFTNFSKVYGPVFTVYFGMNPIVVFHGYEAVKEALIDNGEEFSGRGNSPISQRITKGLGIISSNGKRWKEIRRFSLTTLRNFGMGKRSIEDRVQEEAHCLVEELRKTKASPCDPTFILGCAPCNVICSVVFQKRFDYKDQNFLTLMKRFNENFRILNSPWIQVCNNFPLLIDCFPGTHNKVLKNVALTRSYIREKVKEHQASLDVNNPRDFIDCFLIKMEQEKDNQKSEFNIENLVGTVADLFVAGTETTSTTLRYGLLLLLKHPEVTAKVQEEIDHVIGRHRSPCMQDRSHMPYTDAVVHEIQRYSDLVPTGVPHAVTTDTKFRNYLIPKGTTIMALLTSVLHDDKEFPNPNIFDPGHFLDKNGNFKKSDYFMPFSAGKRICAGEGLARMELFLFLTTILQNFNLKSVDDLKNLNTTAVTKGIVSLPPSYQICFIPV
The experiment in a line: Inhibition of CYP2C8 in human liver microsomes. The data set is classed as ADME. The essentials:
as §5

A further data set concerns the target Cytochrome P450 2D6 (Homo sapiens, UniProt P10635). Nature of the data set: Inhibition of CYP2D6 in human liver microsomes. The data set is classed as ADME. A digest of the protocol:
as §5

Data set [11] can be described thus: Metabolic stability in dog liver microsomes assessed as compound remaining after 1 hr relative to control. The data set is classed as ADME, Canis lupus familiaris. The settings on record: read-out: Stability. The essentials:
as §4

Chain of Cytochrome P450 2D6 (P10635 whole entry): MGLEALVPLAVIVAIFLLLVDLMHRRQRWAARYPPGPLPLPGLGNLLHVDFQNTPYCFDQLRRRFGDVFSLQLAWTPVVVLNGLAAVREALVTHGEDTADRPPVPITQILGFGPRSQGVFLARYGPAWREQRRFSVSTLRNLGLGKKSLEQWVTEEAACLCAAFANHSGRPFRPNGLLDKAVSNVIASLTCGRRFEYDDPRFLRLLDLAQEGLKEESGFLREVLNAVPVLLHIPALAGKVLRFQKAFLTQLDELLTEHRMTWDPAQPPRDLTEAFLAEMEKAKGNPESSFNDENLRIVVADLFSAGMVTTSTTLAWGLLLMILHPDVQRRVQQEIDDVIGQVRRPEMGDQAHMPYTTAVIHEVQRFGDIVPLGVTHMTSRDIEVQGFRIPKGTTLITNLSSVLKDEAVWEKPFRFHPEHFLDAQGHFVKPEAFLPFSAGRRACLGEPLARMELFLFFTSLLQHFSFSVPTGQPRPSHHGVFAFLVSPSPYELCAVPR
Chain of Cytochrome P450 2C19 (P33261 whole entry): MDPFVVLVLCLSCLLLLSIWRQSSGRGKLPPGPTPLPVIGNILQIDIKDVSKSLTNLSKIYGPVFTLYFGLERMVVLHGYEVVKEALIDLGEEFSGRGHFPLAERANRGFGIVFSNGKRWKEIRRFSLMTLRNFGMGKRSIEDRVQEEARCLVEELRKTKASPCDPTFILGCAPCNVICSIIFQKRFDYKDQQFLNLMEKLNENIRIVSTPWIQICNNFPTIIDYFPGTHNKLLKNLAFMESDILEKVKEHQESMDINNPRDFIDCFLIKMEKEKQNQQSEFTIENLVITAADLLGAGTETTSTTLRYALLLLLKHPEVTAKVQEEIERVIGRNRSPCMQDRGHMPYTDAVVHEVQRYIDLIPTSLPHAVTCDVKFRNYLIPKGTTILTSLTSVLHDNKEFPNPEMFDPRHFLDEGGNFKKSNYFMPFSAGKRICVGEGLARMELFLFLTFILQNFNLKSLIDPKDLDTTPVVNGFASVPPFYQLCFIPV

As for `COCCOCn1ccc(NC(=O)c2cc(Oc3ccc(S(C)(=O)=O)cc3)cc(-c3ncccc3C)c2)n1`, the Activity result in the data set on Salmonella typhimurium, in the data set on Rattus norvegicus and in the data set with Canis familiaris was “Non-toxic” each time. In addition, the clearance is 0.2 L/h/kg in [1] and 0.59 L/h/kg in [2]. Besides, the Tmax amounted to 0.42 h in [3], 3.7 h in data set [5] and 3.7 h in data set [6]. The compound also showed a Cmax in data set [4] of 4.1 µg/mL. Further, the AUC(0-t) was determined as 35.4 µg·h/mL in data set [7], 29.2 µg·h/mL in data set [8] and 24 µg·h/mL in [9]. For the same compound, the remaining at 1 h in [10] and in [11] was more than 60% throughout. The “inhibition (INH)” value against Cytochrome P450 2C19, against Cytochrome P450 2B6, at Cytochrome P450 2C8 and against Cytochrome P450 2D6 was “Not Active” each time.
